Diaph inh CS = inhibits diaphorase or chemically oxidizes, flagging diaphorase assay artifacts. diaphorase resazurin-to-resorufin fluorescence, NADH, 16 min; bacterial (C. kluyveri) enzyme, not human. inhibition, % at 20 µM. actives 0.69% (n = 190,000);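 active = primary screen inhibition at 20 µM above a set limit, cut at about 50% in these data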;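 note: plate controls were DMSO with full reaction for no effect and wells lacking NADH for full effect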
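Assay system – diaphorase enzyme from Clostridium kluyveri · Amount – diaphorase 0.14 U/mL (working solution) · Times – reaction incubation of 16 min at room temperature · Controls – No-NADH positive control and DMSO neutral control · Signal – resorufin fluorescence 544/590 nm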
G6PDH counter = counter-screen for G6PDH assay hits: L. mesenteroides G6PDH inhibition; Purified L. mesenteroides G6PDH, diaphorase/resazurin coupled fluorescence, 45 min; inhibition, % at 5 µM; actives 0.12% (n = 200,000); AID 1020; in the data active = inhibition above about 50%
Diaphorase act = counter-screen for diaphorase-based assays: diaphorase activators and chemical reducers; actives 0.005% (n = 190,000); Diaphorase/resazurin coupled assay, resorufin fluorescence, 16 min; stronger effect = higher value; 1 = vehicle wells, 0 = NADH-free wells; activation factor at 20 µM;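 active = diaphorase activity raised at least twofold by the compound at 20 µM; inactive = activation factor below 2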
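Material: purified diaphorase enzyme from Clostridium kluyveri / Medium: HEPES pH 7.4 buffer with MgCl2 and Tween 20 / Schedule: enzyme reaction of 16 min at room temperature / Measured by: resorufin fluorescence, excitation 544 nm, emission 590 nm / Evaluation: rise in resorufin formation, marking diaphorase activation or chemical reduction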
PfGluPho inh = PfG6PD (Plasmodium falciparum) enzyme inhibition. PfGluPho enzyme, NADPH resazurin-diaphorase fluorescence. inhibition, % at 20 µM. actives 0.78% (n = 350,000). AID 504690;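 active = inhibition reaching at least a set limit at 20 µM in the primary screen, cut at about 59% in these data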;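 note: 0% = DMSO wells with substrate and 100% = DMSO wells lacking glucose-6-phosphate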
HKDC1 inh = HKDC1 (human) hexokinase inhibition; Q2TB90; recombinant HKDC1, G6PDH/diaphorase resazurin coupled fluorescence; inhibition, % at 20 µM; actives 0.16% (n = 340,000); AID 493160;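 active = inhibition above about 35% when tested at 20 µM, limit read from the data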;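 note: plate controls were DMSO wells with enzyme for no effect and DMSO wells lacking enzyme for full effect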
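Test system: Recombinant HKDC1 (HK5) hexokinase enzyme, produced in-house | Input: HKDC1 at 5 µg/mL | Buffer or medium: Tris pH 8.0 buffer with MgCl2, Tween-20, BSA, BME | Schedule: 90 min reaction incubation at room temperature, dark | Technique: Resazurin-to-resorufin fluorescence via G6PDH and diaphorase coupling, 525/613 nm | Controls: DMSO wells with and without enzyme mix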
PfG6PD confirm = confirmation of Plasmodium falciparum G6PD inhibitors. shares compounds with PfGluPho inh. recombinant PfGluPho, NADPH-diaphorase-resazurin fluorescence. inhibition, % at 20 µM. actives 34% (n = 2,400). AID 504753;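 active = inhibition of at least 50% at 20 µM in any single replicate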;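 note: 0% = DMSO with substrate and 100% = DMSO lacking glucose-6-phosphate substrate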
Diaphorase 10uM = counter-screen for P. falciparum G6PD inhibitors: diaphorase inhibitors, oxidizers. shares compounds with PfGluPho inh. diaphorase-coupled resazurin reduction, fluorescence, NADPH 10 uM. inhibition, % at 20 µM. actives 39% (n = 820). AID 504862;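 active = average inhibition reaching 50% or more with the compound at 20 µM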;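 note: resorufin red fluorescence formed as diaphorase reduces resazurin using NADPH; 0% = DMSO with enzyme and 100% = DMSO without enzyme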
Diaphorase 30uM = inhibits diaphorase or oxidizes, flagging false PfG6PD hits; shares compounds with PfGluPho inh; Diaphorase/resazurin coupled assay, resorufin fluorescence, 30 uM NADPH; inhibition, % at 20 µM; actives 29% (n = 820);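 active = inhibition averaging 50% or more, tested at 20 µM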;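 note: 0% = DMSO with enzyme and 100% = DMSO wells lacking diaphorase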
An asterisk follows results filed as active; / = no result given. Most compounds without a hit are left out; they make up all but 1.2% or so of the library.

SMILES	Diaph inh CS	G6PDH counter	Diaphorase act	PfGluPho inh	HKDC1 inh	PfG6PD confirm	others
Cc1cc(OCC(=O)Nc2ccccc2N2CCOCC2)c(C(C)C)cc1Cl	/	/	/	9	7	/
c1cncc(-c2nn3c(Cn4cnc5ccccc54)nnc3s2)c1	21	27	0.8	65*	-15	28
CN1CCN(C(=S)c2ccc(Br)cc2)CC1	-1	0	1	59*	14	61*	Diaphorase 10uM=-12;Diaphorase 30uM=-3
COc1ccc2c(c1)CCc1cc(C(=O)N3CCN(c4ccc(N5CCOCC5)nn4)CC3)sc1-2	20	-57	0.8	77*	21	41
COc1ccc(/C=N/NC(=O)c2c(-c3ccccc3)noc2C)cc1	-15	14	1.1	-1	-7	/
COCCN(C(=O)CSc1nnc(-c2ccc(C(C)(C)C)cc2)n1N)c1c(N)n(CC(C)C)c(=O)[nH]c1=O	/	/	/	8	2	/
c1ccc(CN2CCN(C(c3ccccc3)c3nnnn3Cc3ccccc3)CC2)cc1 (stereo unspecified)	3	5	1	1	0	/
CC(C)(C)c1ccc(-c2n[nH]c(=S)n2/N=C/c2ccncc2)cc1	9	6	0.9	8	2	/
Cc1ccc(N(CCC#N)C(=O)CSc2nc3ccccc3c(=O)[nH]2)cc1	/	/	/	11	3	/
O=C(c1cc(-c2ccc(F)cc2)nc2ccccc12)N1CCC1	/	/	/	-14	10	/
CCOC(=O)C1=C(C)OC(N)=C(C#N)C1c1ccsc1 (stereo unspecified)	6	-2	0.9	-35	11	/
COc1ccc(NC(=O)c2ccc(OC(F)F)cc2)cc1Cl	20	-5	0.8	85*	0	2
Cc1ccc2nc(N(CCCN(C)C)C(=O)c3ccc4ncsc4c3)sc2c1	/	/	/	60*	1	-8
Cc1ccc(S(=O)(=O)N(C)C)cc1NC(=O)C(C)OC(=O)CC1CC2CCC1C2 (stereo unspecified)	/	/	/	-12	/	/
Cc1cc(-c2csc(N)n2)c(C)n1C	8	10	0.9	64*	-2	-7
CC(On1c(-c2ccccc2)nc2ccc(Cl)cc21)C(=O)O (stereo unspecified)	-1	2	1	-1	-6	/
O=C(O)c1ccc(NC2=C/C(=N/S(=O)(=O)c3cccs3)c3ccccc3C2=O)cc1	/	/	/	106*	/	101*	Diaphorase 10uM=85*;Diaphorase 30uM=84*
COc1ccc(CCNc2nc(C)nc3c2nnn3Cc2ccccc2)cc1OC	/	/	/	2	-1	/
NS(=O)(=O)c1cccnc1Nc1cccc(Cl)c1Cl	13	-1	0.9	62*	10	13
Nc1c(C(=O)Nc2ccccc2)sc2nc3c(c(-c4ccco4)c12)CCCC3	26	6	0.7	6	0	/
CCOC(=O)c1c(NC(=O)C2CCCO2)sc(C(N)=O)c1C (stereo unspecified)	8	-4	0.9	-8	-12	/
[O-]/[N+](=C\c1ccccc1)c1ccccc1	/	/	/	41	1	/
COc1cccc(N2[C@@H](CC(=O)O)c3cc(C(F)(F)F)ccc3S2(=O)=O)c1	/	/	/	72*	2	26
Cc1ccc(OCc2ccc([N+](=O)[O-])cc2)c([N+](=O)[O-])n1	/	/	/	7	-1	/
COc1cccc(C(=O)Nc2nnc(C(C)C)s2)c1	2	0	1	91*	0	56*	Diaphorase 10uM=59*;Diaphorase 30uM=45
SMILES	Diaph inh CS	G6PDH counter	Diaphorase act	PfGluPho inh	HKDC1 inh	PfG6PD confirm	others
Clc1ccc(-c2ccc(CNCC3CCCO3)o2)cc1 (stereo unspecified)	/	/	/	1	2	/
Cc1onc(-c2ccccc2)c1C(=O)N/N=C/c1cn(C)c2ccccc12	23	-2	0.8	90*	4	71*	Diaphorase 10uM=68*;Diaphorase 30uM=58*
CC(=O)c1ccc(S(=O)(=O)N(C)CCCC(=O)N2CCN(c3ncccn3)CC2)cc1	/	/	/	0	-5	/
Cc1ccc(NC(=O)C2Cc3ccccc3CN2C(=O)c2ccccc2)cc1Cl (stereo unspecified)	15	2	0.8	94*	-2	32
COc1ccc(/C=C2/CCCC(CN(C)C)C2=O)cc1 (stereo unspecified)	/	/	/	44	15	/
CCC(C)(C)c1nnc(NC(=O)C2CCN(C(=O)c3ccco3)CC2)s1	/	/	/	79*	-26	61*	Diaphorase 10uM=-37;Diaphorase 30uM=-15
O=C1C(=NO)CCc2ccccc21	/	/	/	62*	26	29

Source: PubChem BioAssay (Sanford-Burnham Center for Chemical Genomics)
